Test results published in ChEMBL document CHEMBL1795271, “7-Alkyl-N(2)-substituted-3-deazaguanines. Synthesis, DNA polymerase III inhibition and antibacterial activity” (Bioorg Med Chem Lett, 2011).
≈ marks a conversion by molar mass, not a printed value.

Assays:
Escherichia coli [1] = assay: Antibacterial activity against Escherichia coli J-53 after 16 to 24 hrs by twofold serial dilution method; format: functional
[2] = (§1) Inhibition of Bacillus subtilis DNA polymerase 3C assessed as incorporation of [3H]TMP into activated calf thymus DNA incubated with dATP, dCTP and [3H]TTP in absence of dGTP
Method in brief: (§2)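 Recombinant B. subtilis pol IIIC assayed on activated calf thymus DNA with dATP, dCTP and [³H]TTP, without competitor dGTP. Read-out was [³H]TMP incorporation. Ki values are averages of at least two independent experiments.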

Enterococcus faecalis [3] = assay: Antibacterial activity against vancomycin-resistant Enterococcus faecalis after 16 to 24 hrs by twofold serial dilution method
Staphylococcus aureus [4] = assay: Antibacterial activity against Staphylococcus aureus Smith infected Swiss-webster mouse assessed as mouse survival at 100 mg/kg, ip administered 15 mins post-infection for 24 hrs relative to control; format: functional; settings: route intraperitoneal
Method in brief: (§3)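 Male pathogen-free Swiss–Webster mice, 20–24 g, with free access to food and water. S. aureus Smith grown to log phase at 37 °C in LB, with CFU estimated from OD600. Cells washed in cold broth and injected IP in 0.5 mL broth. Groups of 5 or 10 mice dosed IP 15 min post-infection with vehicle (10% DMSO/peanut oil) or compound in vehicle. Daptomycin 30 mg/Kg in saline served as control.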

Bacillus subtilis [5] = assay: Antibacterial activity against Bacillus subtilis BD54 after 16 to 24 hrs by twofold serial dilution method; format: functional
Escherichia coli [6] = assay: Inhibition of Escherichia coli DNA polymerase 3E assessed as incorporation of [3H]TMP into activated calf thymus DNA incubated with dATP, dCTP and [3H]TTP in absence of dGTP; settings: concentration not given here
Method in brief: (§4)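 Enzymes: recombinant B. subtilis pol IIIE and E. coli three-subunit pol III core. Each was assayed with activated calf thymus DNA, dATP, dCTP and [3H]TTP, without the competitor dGTP. [3H]TMP incorporation was measured and Ki derived. Values are averages of at least two independent experiments.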

Staphylococcus aureus [7] = assay: Antibacterial activity against methicillin-resistant Staphylococcus aureus ATCC 1094 after 16 to 24 hrs by twofold serial dilution method; format: functional
Enterococcus faecalis [8] = assay: Antibacterial activity against Enterococcus faecalis ATCC 29212 after 16 to 24 hrs by twofold serial dilution method; format: functional
Enterococcus faecium = assay: Antibacterial activity against Enterococcus faecium ATCC 19434 after 16 to 24 hrs by twofold serial dilution method; format: functional
Staphylococcus aureus [9] = assay: Antibacterial activity against Staphylococcus aureus ATCC 25923 after 16 to 24 hrs by twofold serial dilution method; format: functional
Staphylococcus aureus [10] = assay: Antibacterial activity against Staphylococcus aureus ATCC 13709 (Smith) after 16 to 24 hrs by twofold serial dilution method; format: functional
[11] = (§5) Inhibition of Bacillus subtilis DNA polymerase 3E assessed as incorporation of [3H]TMP into activated calf thymus DNA incubated with dATP, dCTP and [3H]TTP in absence of dGTP; method in brief: as §4
Bacillus subtilis [12] = assay: as §1; settings: concentration not given here; method in brief: as §2
Bacillus subtilis [13] = assay: as §5; design: concentration or dose not given beside the values; settings: concentration not given here; method in brief: as §4
Staphylococcus aureus [14] = assay: Antibacterial activity against Staphylococcus aureus Smith infected Swiss-webster mouse assessed as mouse survival at 30 mg/kg, ip administered 15 mins post-infection for 24 hrs relative to control; format: functional; settings: route intraperitoneal; method in brief: as §3

Compound | MIC (Escherichia coli [1]) | Ki [2] | MIC (Enterococcus faecalis [3]) | survival at 100 mg/kg (Staphylococcus aureus [4]) | MIC (Bacillus subtilis [5]) | inhibition (Escherichia coli [6]) | MIC (Staphylococcus aureus [7]) | MIC (Enterococcus faecalis [8]) | MIC (Enterococcus faecium) | MIC (Staphylococcus aureus [9]) | MIC (Staphylococcus aureus [10]) | Ki [11] | inhibition (Bacillus subtilis [12]) | inhibition (Bacillus subtilis [13]) | survival at 30 mg/kg (Staphylococcus aureus [14])
CCc1cc(Nc2cc(=O)n(CCCCO)c(=O)[nH]2)ccc1C | > 80 µg/mL | 0.063 µM | 5 µg/mL (≈ 15.8 µM) | 80% | < 1.25 µg/mL | < 10% |  |  |  |  |  |  |  |  | 
O=c1[nH]c(NCc2ccc(Cl)c(Cl)c2)cc2ncn(CCCCCN3CCOCC3)c12 | > 80 µg/mL |  | 15 µg/mL (≈ 32.3 µM) |  | 10 µg/mL (≈ 21.5 µM) |  | 20 µg/mL (≈ 43.1 µM) | 20 µg/mL (≈ 43.1 µM) | 20 µg/mL (≈ 43.1 µM) | 20 µg/mL (≈ 43.1 µM) | 20 µg/mL (≈ 43.1 µM) |  |  |  | 
O=c1[nH]c(NCc2ccc(Cl)c(Cl)c2)cc2c1ncn2CCCCN1CCOCC1 | > 40 µg/mL | 50 µM | > 40 µg/mL |  | > 40 µg/mL |  | > 40 µg/mL | > 40 µg/mL |  | > 40 µg/mL | > 40 µg/mL | 54 µM |  |  | 
COCCCCn1cnc2nc(NCc3ccc(Cl)c(Cl)c3)[nH]c(=O)c21 | > 80 µg/mL | 0.19 µM | 2.5 µg/mL (≈ 6.31 µM) |  | 1.4 µg/mL (≈ 3.53 µM) |  | 1.25 µg/mL (≈ 3.15 µM) | 2.5 µg/mL (≈ 6.31 µM) | 2.5 µg/mL (≈ 6.31 µM) | 3.7 µg/mL (≈ 9.34 µM) | 3.7 µg/mL (≈ 9.34 µM) |  |  |  | 
COCCCCn1c(C)nc2c(=O)[nH]c(NCc3ccc(Cl)c(Cl)c3)cc21 | > 80 µg/mL |  | > 80 µg/mL |  | > 80 µg/mL |  | > 80 µg/mL | > 80 µg/mL |  | > 80 µg/mL | > 80 µg/mL |  |  |  | 
CCc1cc(Nc2cc3c(ncn3CCCCOC)c(=O)[nH]2)ccc1C | > 80 µg/mL |  | > 80 µg/mL |  | > 80 µg/mL |  | > 80 µg/mL | > 80 µg/mL |  | > 80 µg/mL | > 80 µg/mL |  | < 10% | < 10% | 
COCCCCn1cnc2c(=O)[nH]c(NCc3ccc(Cl)c(Cl)c3)nc21 | > 80 µg/mL |  | > 80 µg/mL |  | > 80 µg/mL | < 10% | > 80 µg/mL | > 80 µg/mL |  | > 80 µg/mL | > 80 µg/mL |  | < 10% | < 10% | 
CCc1cc(Nc2cc3ncn(CCCCCOC)c3c(=O)[nH]2)ccc1C | > 80 µg/mL | 0.69 µM | > 80 µg/mL |  | 1.25 µg/mL (≈ 3.39 µM) | < 10% | 2.5 µg/mL (≈ 6.78 µM) | > 80 µg/mL | 2.5 µg/mL (≈ 6.78 µM) | 2.5 µg/mL (≈ 6.78 µM) | 2.5 µg/mL (≈ 6.78 µM) | 490 µM |  |  | 40%
O=c1[nH]c(NCc2ccc(Cl)c(Cl)c2)cc2ncn(CCCCN3CCOCC3)c12 | > 80 µg/mL | 0.094 µM | 10 µg/mL (≈ 22.2 µM) |  | 7.5 µg/mL (≈ 16.7 µM) |  | 20 µg/mL (≈ 44.4 µM) | 20 µg/mL (≈ 44.4 µM) | 15 µg/mL (≈ 33.3 µM) | 20 µg/mL (≈ 44.4 µM) |  | 0.2 µM |  |  | 
Oc1nc(NCc2ccc(Cl)c(Cl)c2)nc2ncn(CCCCN3CCOCC3)c12 | > 80 µg/mL |  | 5 µg/mL (≈ 11.1 µM) |  | 10 µg/mL (≈ 22.2 µM) |  | 40 µg/mL (≈ 88.6 µM) | 10 µg/mL (≈ 22.2 µM) | 10 µg/mL (≈ 22.2 µM) | 20 µg/mL (≈ 44.3 µM) |  |  |  |  | 
COCCCCn1cnc2cc(NCc3ccc(Cl)c(Cl)c3)[nH]c(=O)c21 | > 80 µg/mL | 0.19 µM | 2.5 µg/mL (≈ 6.32 µM) |  | 0.625 µg/mL (≈ 1.58 µM) |  | 2.5 µg/mL (≈ 6.32 µM) | 5 µg/mL (≈ 12.6 µM) | 5 µg/mL (≈ 12.6 µM) | 5 µg/mL (≈ 12.6 µM) | 3.75 µg/mL (≈ 9.49 µM) | 0.37 µM |  |  | 
O=C(O)c1cn(C2CC2)c2cc(N3CCNCC3)c(F)cc2c1=O [CIPROFLOXACIN] | 0.313 µg/mL (≈ 0.945 µM) |  |  |  | 0.078 µg/mL (≈ 0.235 µM) |  | > 20 µg/mL |  | 5 µg/mL (≈ 15.1 µM) | 0.156 µg/mL (≈ 0.471 µM) | 0.078 µg/mL (≈ 0.235 µM) |  |  |  | 
OCCCCCn1cnc2nc(NCc3ccc(Cl)c(Cl)c3)nc(O)c21 | > 80 µg/mL |  | 5 µg/mL (≈ 12.6 µM) |  |  |  | 10 µg/mL (≈ 25.2 µM) |  |  | 20 µg/mL (≈ 50.5 µM) |  |  |  |  | 
